{"data": "Assay results collected from several papers", "DUOX2": "DUOX2 (Homo sapiens, UniProt Q9NRD8)", "HTR1F": "5-hydroxytryptamine receptor 1F (HTR1F, Homo sapiens, UniProt P30939)", "MPO": "Myeloperoxidase (MPO, Homo sapiens, UniProt P05164)", "note": "pEC50, pIC50, pKd, pKi: −log10 of the molar value."}
{"Compound": "C[C@@H]1CN(C(=O)[C@@H]2CN(C(C)(C)C)C[C@H]2c2ccc(F)cc2F)C[C@H](C)[C@@]1(O)c1ccccc1", "target": "Melanocortin receptor 4 (MC4R, Homo sapiens, UniProt P32245)", "test": "ligand displacement, radioligand", "measurement": "pKi", "result": 6.70}
{"Compound": "Cc1coc2c1C(=O)C(=O)c1c-2ccc2c1CCCC2(C)CO (stereo not shown)", "target": "DUOX2", "test": "enzyme activity, inhibitor", "setting": "cell membranes", "measurement": "pIC50", "result": 5.05}
{"Compound": "CN(C)CCOC1=Cc2ccccc2Sc2ccc(Cl)cc21", "target": "HTR1F", "test": "G protein activation, agonist, BRET", "measurement": "pEC50", "result": 5.74}
{"Compound": "CC(C)CCC[C@@H](C)[C@H]1CC[C@H]2[C@@H]3CC[C@H]4C[C@H](N)CC[C@]4(C)[C@H]3CC[C@]12C", "target": "Phosphatidylinositol 3,4,5-trisphosphate 5-phosphatase 1 (INPP5D, Homo sapiens, UniProt Q92835)", "test": "enzyme activity, inhibitor, absorbance", "setting": "pH 7.4", "measurement": "pIC50", "result": 4.65}
{"Compound": "O=c1oc2cc(O)ccc2c2ccc(O)cc12", "target": "Glutaminase kidney isoform, mitochondrial (GLS, Homo sapiens, UniProt O94925)", "test": "binding, SPR", "measurement": "pKd", "result": 9.58}
{"Compound": "Nc1ncnc2c1ncn2[C@@H]1O[C@H](COP(=O)(O)OP(=O)(O)OP(=O)(O)OP(=O)(O)OP(=O)(O)OC[C@H]2O[C@@H](n3cnc4c(N)ncnc43)[C@H](O)[C@@H]2O)[C@@H](O)[C@H]1O", "target": "adk (Escherichia coli, UniProt P69441)", "test": "binding, ITC", "measurement": "pKd", "result": 6.70}
{"Compound": "CN1CCN2c3ccccc3Cc3ccccc3C2C1 (stereo not shown)", "target": "HTR1F", "test": "G protein activation, agonist, BRET", "measurement": "pEC50", "result": 7.32}
{"Compound": "CC(=O)c1cccc(NC(=O)c2cc3c(cc2[N+](=O)[O-])OCO3)c1", "target": "MPO", "test": "enzyme activity, inhibitor", "measurement": "pIC50", "result": 5.00}
{"Compound": "O=c1oc(-c2cccnc2)nc2ccccc12", "target": "Plasma kallikrein (KLKB1, Homo sapiens, UniProt P03952)", "test": "enzyme activity, inhibitor, absorbance", "measurement": "pIC50", "result": "< 4.30"}
{"Compound": "CCOc1ccccc1OCCN[C@H](C)Cc1ccc(OC)c(S(N)(=O)=O)c1", "target": "Anoctamin-1 (Ano1, Mus musculus, UniProt Q8BHY3)", "test": "ion current, inhibitor, patch clamp", "measurement": "pIC50", "result": 5.14}
{"Compound": "C[C@H]1COC2=C1C(=O)C(=O)c1c2ccc2c1CCCC2(C)C", "target": "DUOX2", "test": "enzyme activity, inhibitor", "setting": "cell membranes", "measurement": "pIC50", "result": 5.68}
{"Compound": "COc1ccc(CNC(=O)c2cc3c(cc2[N+](=O)[O-])OCO3)cc1", "target": "MPO", "test": "enzyme activity, inhibitor", "measurement": "pIC50", "result": 5.35}
{"Compound": "CCCC(=O)NCCCN1CCc2c([nH]c3ccc(Cl)cc23)C1", "target": "Sodium-dependent noradrenaline transporter (SLC6A2, Homo sapiens, UniProt P23975)", "test": "transporter uptake, inhibitor", "measurement": "pIC50", "result": 3.60}
